Key:
MCF7 = assay: Cytotoxicity against human MCF7 cells; type: cell-based
HeLa = assay: Cytotoxicity against human HeLa cells; type: cell-based
PC-3 = assay: Cytotoxicity against human PC3 cells; type: cell-based
Micrococcus luteus = assay: Antimicrobial activity against Micrococcus luteus ATCC 10240 after 24 hrs by Kirby-Bauer agar diffusion assay; type: functional
Method in brief: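 Modified Kirby-Bauer well diffusion. Overnight LB cultures (18–24 h) were standardized in 0.9% saline to 0.5 McFarland and mixed into melted MHII agar at 47–50 °C, giving ~5×10³ CFU/mL. 9 mm wells received 50 µL of 2.0 mM compound in 10:1 MeOH:DMSO. Plates were incubated 24 h at 37 °C, then growth-inhibition zone diameter was measured (mm) by caliper.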

COC1C=C[C@@H](N(O)c2cccc(C)n2)C1 (mixture of isomers)
Activity (MCF7): Non-toxic | Activity (HeLa): Non-toxic | Activity (PC-3): Non-toxic | diameter of the inhibition zone (DIZ) (Micrococcus luteus): >14 mm

CC(C)O[C@@H]1C=C[C@@H](N(O)c2ccc(Br)cn2)CC1 (relative stereo)
Activity (MCF7): Non-toxic | Activity (HeLa): Non-toxic | Activity (PC-3): Non-toxic | diameter of the inhibition zone (DIZ) (Micrococcus luteus): >14 mm

C=C(CN(O)c1cc(C)on1)c1ccccc1
Activity (MCF7): Non-toxic | Activity (HeLa): Non-toxic | Activity (PC-3): Non-toxic | diameter of the inhibition zone (DIZ) (Micrococcus luteus): >14 mm

CC(C)(C)O[C@@H]1C=CC[C@H]1N(O)c1ccc(Cl)cn1
Activity (MCF7): Non-toxic | Activity (HeLa): Non-toxic | Activity (PC-3): Non-toxic | diameter of the inhibition zone (DIZ) (Micrococcus luteus): >14 mm

CCCN(OCc1ccc(OC)cc1)c1ccccn1
Activity (MCF7): Non-toxic | Activity (HeLa): Non-toxic | Activity (PC-3): Non-toxic | diameter of the inhibition zone (DIZ) (Micrococcus luteus): <=14 mm

CO[C@@H]1C=CC[C@H]1N(O)C(=O)OC(C)(C)C (racemic)
Activity (MCF7): Non-toxic | Activity (HeLa): Non-toxic | Activity (PC-3): Non-toxic | diameter of the inhibition zone (DIZ) (Micrococcus luteus): <=14 mm

COc1ccc(CON(C)c2ccccn2)cc1
Activity (MCF7): Non-toxic | Activity (HeLa): Non-toxic | Activity (PC-3): Non-toxic | diameter of the inhibition zone (DIZ) (Micrococcus luteus): <=14 mm

C=C(C)C(C)(C)N(O)c1cc(C)on1
Activity (MCF7): Non-toxic | Activity (HeLa): Non-toxic | Activity (PC-3): Non-toxic | diameter of the inhibition zone (DIZ) (Micrococcus luteus): >14 mm

O=Nc1ccc(I)cn1
Activity (MCF7): Non-toxic | Activity (HeLa): Non-toxic | Activity (PC-3): Non-toxic | diameter of the inhibition zone (DIZ) (Micrococcus luteus): <=14 mm

Cc1cc(N(O)[C@@H]2C=CC(OC(C)(C)C)C2)no1 (mixture of isomers)
Activity (MCF7): Non-toxic | Activity (HeLa): Non-toxic | Activity (PC-3): Non-toxic | diameter of the inhibition zone (DIZ) (Micrococcus luteus): >14 mm

CCCCCCN(OCc1ccc(OC)cc1)c1ccccn1
Activity (MCF7): Non-toxic | Activity (HeLa): Non-toxic | Activity (PC-3): Non-toxic | diameter of the inhibition zone (DIZ) (Micrococcus luteus): <=14 mm

O=C(c1ccccc1)N1OC2C=CC21 (racemic)
Activity (MCF7): Non-toxic | Activity (HeLa): Non-toxic | Activity (PC-3): Non-toxic | diameter of the inhibition zone (DIZ) (Micrococcus luteus): <=14 mm

O[C@H]1C=C[C@@H](N(O)c2ccc(Br)cn2)C1 (racemic)
Activity (MCF7): Non-toxic | Activity (HeLa): Non-toxic | Activity (PC-3): Non-toxic | diameter of the inhibition zone (DIZ) (Micrococcus luteus): >14 mm

ON(c1ccc(Br)cn1)[C@@H]1CCC=C[C@H]1OCc1ccccc1 (relative stereo)
Activity (MCF7): Non-toxic | Activity (HeLa): Non-toxic | Activity (PC-3): Non-toxic | diameter of the inhibition zone (DIZ) (Micrococcus luteus): >14 mm

CC(C)C[C@H](NC(=O)OC(C)(C)C)C(=O)NO
Activity (MCF7): Non-toxic | Activity (HeLa): Non-toxic | Activity (PC-3): Non-toxic | diameter of the inhibition zone (DIZ) (Micrococcus luteus): <=14 mm

O=C(Cc1ccccc1)NO [PHENYLACETOHYDROXAMIC ACID]
Activity (MCF7): Non-toxic | Activity (HeLa): Non-toxic | Activity (PC-3): Non-toxic | diameter of the inhibition zone (DIZ) (Micrococcus luteus): <=14 mm

CC(C)(C)OC1C=C[C@@H](N(O)c2ccc(Br)cn2)C1 (mixture of isomers)
Activity (MCF7): Non-toxic | Activity (HeLa): Non-toxic | Activity (PC-3): Non-toxic | diameter of the inhibition zone (DIZ) (Micrococcus luteus): >14 mm

O[C@@H]1C=CC[C@H]1N(O)c1ccc(Br)cn1 (racemic)
Activity (MCF7): Non-toxic | Activity (HeLa): Non-toxic | Activity (PC-3): Non-toxic | diameter of the inhibition zone (DIZ) (Micrococcus luteus): >14 mm

C=CCO[C@@H]1C=C[C@@H](N(O)c2ccc(Br)cn2)CC1 (racemic)
Activity (MCF7): Non-toxic | Activity (HeLa): Non-toxic | Activity (PC-3): Non-toxic | diameter of the inhibition zone (DIZ) (Micrococcus luteus): >14 mm

O=Nc1ccccn1
Activity (MCF7): Non-toxic | Activity (HeLa): Non-toxic | Activity (PC-3): Non-toxic | diameter of the inhibition zone (DIZ) (Micrococcus luteus): <=14 mm

Cc1ccnc(N=O)c1
Activity (MCF7): Non-toxic | Activity (HeLa): Non-toxic | Activity (PC-3): Non-toxic | diameter of the inhibition zone (DIZ) (Micrococcus luteus): <=14 mm

COC1C=C[C@@H](N(O)c2ccc(Br)cn2)C1 (mixture of isomers)
Activity (MCF7): Non-toxic | Activity (HeLa): Non-toxic | Activity (PC-3): Non-toxic | diameter of the inhibition zone (DIZ) (Micrococcus luteus): >14 mm

CO[C@@H]1C=C[C@@H](N(O)C(=O)OC(C)(C)C)C1 (racemic)
Activity (MCF7): Non-toxic | Activity (HeLa): Non-toxic | Activity (PC-3): Non-toxic | diameter of the inhibition zone (DIZ) (Micrococcus luteus): <=14 mm

Cc1cccc(N(O)[C@@H]2C=C[C@@H](OC(C)(C)C)C2)n1 (relative stereo)
Activity (MCF7): Non-toxic | Activity (HeLa): Non-toxic | Activity (PC-3): Non-toxic | diameter of the inhibition zone (DIZ) (Micrococcus luteus): >14 mm

O=Nc1ncc(Cl)cc1Cl
Activity (MCF7): Non-toxic | Activity (HeLa): Non-toxic | Activity (PC-3): Non-toxic | diameter of the inhibition zone (DIZ) (Micrococcus luteus): <=14 mm

Cc1cccnc1N(O)[C@@H]1CC=C[C@H]1OC(C)C (racemic)
Activity (MCF7): Non-toxic | Activity (HeLa): Non-toxic | Activity (PC-3): Non-toxic | diameter of the inhibition zone (DIZ) (Micrococcus luteus): >14 mm

O[C@@H]1C=CCC[C@H]1N(O)c1ccc(Br)cn1 (racemic)
Activity (MCF7): Non-toxic | Activity (HeLa): Non-toxic | Activity (PC-3): Non-toxic | diameter of the inhibition zone (DIZ) (Micrococcus luteus): >14 mm

CCc1cccc(N=O)n1
Activity (MCF7): Non-toxic | Activity (HeLa): Non-toxic | Activity (PC-3): Non-toxic | diameter of the inhibition zone (DIZ) (Micrococcus luteus): <=14 mm

Cc1nc(N=O)ccc1Br
Activity (MCF7): Non-toxic | Activity (HeLa): Non-toxic | Activity (PC-3): Non-toxic | diameter of the inhibition zone (DIZ) (Micrococcus luteus): <=14 mm

Clc1ccc(N2OC3C=CC2C3)nc1 (racemic)
Activity (MCF7): Non-toxic | Activity (HeLa): Non-toxic | Activity (PC-3): Non-toxic | diameter of the inhibition zone (DIZ) (Micrococcus luteus): <=14 mm

O=Nc1ncc(C(F)(F)F)cc1Cl
Activity (MCF7): Non-toxic | Activity (HeLa): Non-toxic | Activity (PC-3): Non-toxic | diameter of the inhibition zone (DIZ) (Micrococcus luteus): <=14 mm

COc1ccc(CON(Cc2ccccc2)c2cccnc2)cc1
Activity (MCF7): Non-toxic | Activity (HeLa): Non-toxic | Activity (PC-3): Non-toxic

O=C(NO)c1ccccc1 [BENZOHYDROXAMATE]
Activity (MCF7): Non-toxic | Activity (HeLa): Non-toxic | Activity (PC-3): Non-toxic | diameter of the inhibition zone (DIZ) (Micrococcus luteus): <=14 mm

O=Nc1ccc(Cl)cn1
Activity (MCF7): Non-toxic | Activity (HeLa): Non-toxic | Activity (PC-3): Non-toxic | diameter of the inhibition zone (DIZ) (Micrococcus luteus): <=14 mm

COc1ccc(CON(CCc2ccccc2)c2ccccn2)cc1
Activity (MCF7): Non-toxic | Activity (HeLa): Non-toxic | Activity (PC-3): Non-toxic | diameter of the inhibition zone (DIZ) (Micrococcus luteus): <=14 mm

C=CCN(OCc1ccc(OC)cc1)c1ccccn1
Activity (MCF7): Non-toxic | Activity (HeLa): Non-toxic | Activity (PC-3): Non-toxic | diameter of the inhibition zone (DIZ) (Micrococcus luteus): <=14 mm

CC(C)(C)O[C@@H]1C=CCC[C@H]1N(O)c1ccc(Br)cn1 (racemic)
Activity (MCF7): Non-toxic | Activity (HeLa): Non-toxic | Activity (PC-3): Non-toxic | diameter of the inhibition zone (DIZ) (Micrococcus luteus): >14 mm

CC(C)(C)OC(=O)N1OC2C=CC1C2 (racemic)
Activity (MCF7): Non-toxic | Activity (HeLa): Non-toxic | Activity (PC-3): Non-toxic | diameter of the inhibition zone (DIZ) (Micrococcus luteus): <=14 mm

Cc1cccc(N=O)n1
Activity (MCF7): Non-toxic | Activity (HeLa): Non-toxic | Activity (PC-3): Non-toxic | diameter of the inhibition zone (DIZ) (Micrococcus luteus): <=14 mm

CC(C)OC1C=C[C@@H](N(O)c2ccc(Cl)cn2)C1 (mixture of isomers)
Activity (MCF7): Non-toxic | Activity (HeLa): Non-toxic | Activity (PC-3): Non-toxic | diameter of the inhibition zone (DIZ) (Micrococcus luteus): >14 mm

O=C(Cc1ccccc1)N1OC2C=CC1C2 (racemic)
Activity (MCF7): Non-toxic | Activity (HeLa): Non-toxic | Activity (PC-3): Non-toxic | diameter of the inhibition zone (DIZ) (Micrococcus luteus): <=14 mm

CO[C@@H]1C=CC[C@H]1N(O)c1ccc(Br)cn1 (racemic)
Activity (MCF7): Non-toxic | Activity (HeLa): Non-toxic | Activity (PC-3): Non-toxic | diameter of the inhibition zone (DIZ) (Micrococcus luteus): >14 mm

Cc1cccc(N(O)[C@@H]2CCC=C[C@H]2OC(C)C)n1 (racemic)
Activity (MCF7): Non-toxic | Activity (HeLa): Non-toxic | Activity (PC-3): Non-toxic | diameter of the inhibition zone (DIZ) (Micrococcus luteus): >14 mm

Brc1ccc(N2OC3C=CC2C3)nc1 (racemic)
Activity (MCF7): Non-toxic | Activity (HeLa): Non-toxic | Activity (PC-3): Non-toxic | diameter of the inhibition zone (DIZ) (Micrococcus luteus): <=14 mm

O[C@@H]1C=C[C@@H](N(O)c2ccc(Br)cn2)C1 (racemic)
Activity (MCF7): Non-toxic | Activity (HeLa): Non-toxic | Activity (PC-3): Non-toxic | diameter of the inhibition zone (DIZ) (Micrococcus luteus): >14 mm

CO[C@@H]1C=CC[C@H]1N(O)c1ccc(Cl)cn1 (racemic)
Activity (MCF7): Non-toxic | Activity (HeLa): Non-toxic | Activity (PC-3): Non-toxic | diameter of the inhibition zone (DIZ) (Micrococcus luteus): >14 mm

Cc1cccc(N2OC3C=CC2CC3)n1 (racemic)
Activity (MCF7): Non-toxic | Activity (HeLa): Non-toxic | Activity (PC-3): Non-toxic | diameter of the inhibition zone (DIZ) (Micrococcus luteus): <=14 mm

C=C(C)C(C)N(O)C(=O)[C@H](C)NC(=O)OC(C)(C)C (mixture of isomers)
Activity (MCF7): Non-toxic | Activity (HeLa): Non-toxic | Activity (PC-3): Non-toxic | diameter of the inhibition zone (DIZ) (Micrococcus luteus): <=14 mm

COc1ccc(CON(Cc2ccccc2)Cc2ccccn2)cc1
Activity (MCF7): Non-toxic | Activity (HeLa): Non-toxic | Activity (PC-3): Non-toxic

— ChEMBL document CHEMBL1914331, “N-O chemistry for antibiotics: discovery of N-alkyl-N-(pyridin-2-yl)hydroxylamine scaffolds as selective antibacterial agents using nitroso Diels-Alder and ene chemistry” (J Med Chem, 2011)
